Here are results for 33 compounds from ChEMBL document CHEMBL1157459 (J Med Chem, 2008).

The source made the active and inactive calls. The calls are words filed in the database; no cut-off is given here.

Assay [1] concerns the target T1, GABA-A receptor; agonist GABA site (Homo sapiens) (UniProt P14867+P47870+P28472+P48169+P34903+P18505+P47869+P31644+Q16445). Kind of assay: Activity at human alpha-1-beta-2-gamma-2L GABAA receptor expressed in Xenopus oocytes assessed as inhibition of current production at 600 uM by two electrode voltage clamp method relative to GABA. The class given is cell-based. The settings on record: Oocyte.

The target of assay [2] is T2, Gamma-aminobutyric acid receptor subunit rho-1 (Homo sapiens, UniProt P24046). Kind of assay: Antagonist activity at human GABAc Rho1 receptor expressed in Xenopus oocytes assessed as whole cell current production by two electrode voltage clamp method. In kind it is functional, cell-based. The settings on record: for Kb: Oocyte. On the technique in general: Two-electrode voltage clamp holds a large cell at a set potential and records current.
T2 sequence (P24046 whole entry): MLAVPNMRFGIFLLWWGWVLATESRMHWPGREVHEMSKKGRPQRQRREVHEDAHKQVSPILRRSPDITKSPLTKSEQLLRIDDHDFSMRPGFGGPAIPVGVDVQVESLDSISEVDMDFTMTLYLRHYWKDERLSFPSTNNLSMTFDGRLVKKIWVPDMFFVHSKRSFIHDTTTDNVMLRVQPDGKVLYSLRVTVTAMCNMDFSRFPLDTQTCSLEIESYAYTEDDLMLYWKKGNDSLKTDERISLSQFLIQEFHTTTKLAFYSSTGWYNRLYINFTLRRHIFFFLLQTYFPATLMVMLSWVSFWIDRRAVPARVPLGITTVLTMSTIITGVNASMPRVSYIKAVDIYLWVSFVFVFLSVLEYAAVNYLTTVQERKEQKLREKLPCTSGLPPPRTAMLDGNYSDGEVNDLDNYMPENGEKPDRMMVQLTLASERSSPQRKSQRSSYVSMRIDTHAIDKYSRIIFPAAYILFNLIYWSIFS

The target of assay [3] is T2, Gamma-aminobutyric acid receptor subunit rho-1. Briefly: Agonist activity at human GABAc Rho1 receptor expressed in Xenopus oocytes assessed as whole cell current production by two electrode voltage clamp method. The class given is functional, cell-based, Oocyte.
The target is the same in assay [4]. Briefly: Antagonist activity at human GABAc Rho1 receptor expressed in Xenopus oocytes assessed as whole cell current production at 600 uM by two electrode voltage clamp method. The class given is functional, cell-based. The settings on record: Oocyte.
The target in assay [5] is T3, Gamma-aminobutyric acid type B receptor subunit 1 (Homo sapiens, UniProt Q9UBS5). Kind of assay: Activity at human GABAb 1A/2 receptor expressed in Xenopus oocytes assessed as whole cell current production at 600 uM by two electrode voltage clamp method. The class given is cell-based. The note with it: Oocyte.
T3 sequence (Q9UBS5 whole entry): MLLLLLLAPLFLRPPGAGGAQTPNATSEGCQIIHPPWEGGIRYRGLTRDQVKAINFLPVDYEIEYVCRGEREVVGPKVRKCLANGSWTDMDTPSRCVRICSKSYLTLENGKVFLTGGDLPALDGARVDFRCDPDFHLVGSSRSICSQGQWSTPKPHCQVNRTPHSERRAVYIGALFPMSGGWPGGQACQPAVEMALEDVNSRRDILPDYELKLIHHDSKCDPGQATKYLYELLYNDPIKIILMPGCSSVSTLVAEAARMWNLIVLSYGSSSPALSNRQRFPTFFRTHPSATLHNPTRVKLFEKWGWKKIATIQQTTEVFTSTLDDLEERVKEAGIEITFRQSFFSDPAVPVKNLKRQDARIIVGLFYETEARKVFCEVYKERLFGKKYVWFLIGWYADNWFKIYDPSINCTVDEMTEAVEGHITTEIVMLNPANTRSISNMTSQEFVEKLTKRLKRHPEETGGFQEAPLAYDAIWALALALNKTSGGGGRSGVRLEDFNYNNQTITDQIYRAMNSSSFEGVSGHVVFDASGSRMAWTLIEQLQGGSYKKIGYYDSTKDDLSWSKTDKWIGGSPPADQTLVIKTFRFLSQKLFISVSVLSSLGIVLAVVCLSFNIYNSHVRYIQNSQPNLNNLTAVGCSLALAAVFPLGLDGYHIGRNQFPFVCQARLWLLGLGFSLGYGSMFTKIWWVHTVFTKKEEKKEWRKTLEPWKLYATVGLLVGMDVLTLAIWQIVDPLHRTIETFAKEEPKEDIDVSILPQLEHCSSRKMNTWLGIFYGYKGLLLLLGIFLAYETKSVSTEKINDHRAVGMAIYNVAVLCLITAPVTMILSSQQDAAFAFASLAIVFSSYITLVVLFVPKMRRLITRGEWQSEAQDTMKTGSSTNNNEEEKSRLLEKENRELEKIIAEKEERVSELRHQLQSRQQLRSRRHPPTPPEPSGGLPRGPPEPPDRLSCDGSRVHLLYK
Assay [6] concerns the target T1, GABA-A receptor; agonist GABA site (Homo sapiens). Kind of assay: Agonist activity at human alpha-1-beta-2-gamma-2L GABAA receptor expressed in Xenopus oocytes assessed as inhibition of current production by two electrode voltage clamp method. The class given is functional, cell-based. The note with it: Oocyte.
Assay [7] addresses T3, Gamma-aminobutyric acid type B receptor subunit 1. Kind of assay: Intrinsic activity at human GABAb 1A/2 receptor expressed in Xenopus oocytes assessed as maximum whole cell current production by two electrode voltage clamp method relative to GABA. In kind it is cell-based. The settings on record: Oocyte. The essentials: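 Human GABA-B(1A/2) receptors expressed from cRNA (50 ng/50 nL) in Xenopus oocytes held 1-5 days at 18 °C. Voltage clamp at -60 mV in high-K+ buffer (45 mM KCl, 45 mM NaCl, 1 mM MgCl2, 1.8 mM CaCl2, 5 mM HEPES). Responses normalised to the maximal response to 600 µM GABA. Imax and EC50 taken from concentration-response fits. Mean ± SEM, n = 3-5 oocytes.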

Assay [8] has the same target. Kind of assay: Agonist activity at human GABAb 1A/2 receptor expressed in Xenopus oocytes assessed as whole cell current production by two electrode voltage clamp method. In kind it is functional, cell-based, Oocyte.

Consider `CCCCP(=O)(O)C1=CC[C@H](N)C1`, for which, in assay [1], the inhibition – broadly, the percentage by which the read-out fell short of the control – was 24.2%. The Kb (usually the equilibrium dissociation constant of an antagonist, usually derived from a functional assay) in assay [2] amounted to 4.97 µM.

As to `NCc1cc(=O)[nH]o1` [MUSCIMOL], the EC50 – broadly, the midpoint of the concentration-response curve – in assay [3] was found to be 1.4 µM.

Consider `CP(=O)(O)[C@H]1CC[C@H](N)C1`, for which, in assay [2], the antagonist dissociation constant (Kb) worked out at 6.6 µM.

Consider `CP(=O)(O)[C@H]1CC[C@@H](N)C1`, for which the Kb in assay [2] stood at 1.1 µM.

As to `CP(=O)(O)[C@]1(O)C[C@@H](N)C1`, the result in assay [4] and in assay [5] was inactive.

Take `NC[C@H]1C[C@@H]1C(=O)O`: the EC50 in assay [3] was 59 µM.

Turning to `CP(=O)(O)[C@H]1C[C@@H](N)C1`, in assay [2], the half-inhibitory concentration (IC50) – broadly, the concentration that gives 50% inhibition – is above 100 µM. Besides, in assay [5], the result was inactive.

Turning to `N[C@H]1CC=C(C(=O)O)C1` (stereo in doubt; 6), the ED50 in assay [6] is 1.1 µM. In assay [2], the Kb is 6 µM.

`O=C(O)Cc1c[nH]cn1`: the antagonist dissociation constant (Kb) in assay [2] was determined as 1.7 µM.

Consider `Oc1noc2c1CCNC2`, for which the Kb in assay [2] is 32 µM.

Take `CCCCP(=O)(O)C1=CCC(N)C1` (racemic): the inhibition in assay [1] is 23.2%. Further, in assay [2], the antagonist equilibrium constant (Kb) came out at 7.24 µM.

As to `CP(=O)(O)C1=CC[C@H](N)C1`, in assay [7], the Imax was 75.9%. Further, in assay [1], the inhibition came out at 4.1%. For the same compound, the Kb in assay [2] was 0.78 µM. In assay [8], the concentration for a half-maximal effect (EC50) was determined as 52.2 µM.

Regarding `CP(=O)(O)C1CCNCC1`, the Kb in assay [2] was determined as 6 µM.

Take `CP(=O)(O)C1=CCNCC1`: the antagonist dissociation constant (Kb) in assay [2] was found to be 2.1 µM. Also, the 50% effective concentration (EC50) in assay [8] is 500 µM.

Consider `CP(=O)(O)[C@H]1C[C@H](N)C1`, for which the half-maximal inhibitory concentration (IC50) in assay [2] is above 100 µM. Also, the result in assay [5] was inactive.

In the case of `CP(=O)(O)C1=CCC(N)C1` (racemic), the Imax in assay [7] was 56.4%. In assay [1], the inhibition amounted to 6.2%. In addition, the Kb in assay [2] was found to be 1.84 µM. In assay [8], the EC50 stood at 51 µM.

`CP(=O)(O)[C@@H]1CC[C@H](N)C1`: the Kb in assay [2] worked out at 1.1 µM.

Consider `CP(=O)(O)[C@@H]1CC[C@@H](N)C1`, for which, in assay [2], the antagonist dissociation constant (Kb) was determined as 6.6 µM.

Regarding `CP(=O)(O)C1=CC[C@@H](N)C1`, in assay [7], the Imax was determined as 52.3%. The outcome in assay [1] was inactive. Further, the Kb in assay [2] worked out at 18.9 µM. In addition, the EC50 in assay [8] came to 71.9 µM.

As for `O=[Se](O)C1CCNCC1`, the Kb in assay [2] stood at 0.95 µM.

As to `CC(C)P(=O)(O)C1=CCC(N)C1` (racemic), in assay [1], the inhibition came out at 8.8%. The Kb in assay [2] turned out to be 13.1 µM.

On to `CP(=O)(O)/C=C\CN`, for which, in assay [2], the antagonist dissociation constant (Kb) worked out at 38.9 µM.

On to `CP(=O)(O)[C@]1(O)C[C@H](N)C1`, for which the result in assay [4] and in assay [5] was inactive.

Turning to `N[C@H]1CC=C(C(=O)O)C1` (stereo in doubt; (S-6)), the Kb in assay [2] amounted to 6.1 µM.

Regarding `NC[C@@H]1C[C@@H]1C(=O)O`, the IC50 in assay [2] is above 800 µM.

Take `NC/C=C/C(=O)O` [t-4-AMINOCROTONIC ACID (TACA)]: in assay [3], the EC50 was 0.4 µM.

As for `NC[C@H]1C[C@H]1C(=O)O`, the concentration giving a half-maximal response (EC50) in assay [3] worked out at 40 µM.

For `NC[C@@H]1C[C@H]1C(=O)O`, the EC50 in assay [3] turned out to be 9 µM.

As for `NC1CC=C(P(=O)(O)Cc2ccccc2)C1` (racemic), in assay [1], the inhibition stood at 64.1%. Besides, the antagonist equilibrium constant (Kb) in assay [2] was 48.6 µM.

In the case of `NCC(=O)CCC(=O)O` [AMINOLEVULINIC ACID], in assay [2], the IC50 is 12.9 µM.

As for `CCCCP(=O)(O)C1=CC[C@@H](N)C1`, the outcome in assay [1] was inactive. For the same compound, in assay [2], the antagonist equilibrium constant (Kb) was 59.3 µM.

As to `CCP(=O)(O)C1=CCC(N)C1` (racemic), the inhibition in assay [1] was determined as 5.2%. In addition, the antagonist dissociation constant (Kb) in assay [2] was found to be 3.53 µM.

`NCCCCC(=O)O`: the antagonist dissociation constant (Kb) in assay [2] stood at 20 µM.
